The results in this text go back to ChEMBL document CHEMBL1821692, “Synthesis and evaluation of diarylthiazole derivatives that inhibit activation of sterol regulatory element-binding proteins” (J Med Chem, 2011).

A word on the Papp: it is the rate of passage across a membrane or cell layer, normalised by area and donor concentration. In general, solubility refers to how much of the substance goes into solution per volume. A low value points to a poorly soluble substance.

The test system of data set [1] is Hepatocyte. In words: Metabolic stability in mouse hepatocytes at 1 uM after 90 mins by LC-MS/MS analysis. The format is ADME, cell-based. The conditions noted are these: 1.5 h. In outline:
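Each compound at 1 μM incubated at 37 °C in Leibovitz L-15 medium with mouse hepatocytes (3×10^5 cells mL⁻¹), in duplicate with shaking. […] After centrifugation the supernatant went to LC-MS/MS. Controls were compound in medium alone, and 7-ethoxycoumarin/7-hydroxycoumarin for phase I/II activity.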

Data set [2] has as its system Hepatocyte. The data set can be described thus: Half life in mouse hepatocytes at 1 uM after 90 mins by LC-MS/MS analysis. The format is ADME, cell-based, Liver. The conditions noted are these: 1.5 h. In outline:
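Compound at 1 μM incubated at 37 °C with shaking in Leibovitz L-15 medium with mouse hepatocytes (3×10^5 cells mL⁻¹), in duplicate. […] Medium-only incubations served as negative controls; 7-ethoxycoumarin and 7-hydroxycoumarin were positive controls for phase I/II activity.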

A short description of data set [3]: Apparent permeability at 10 uM after 4 hrs by PAMPA. It is filed as ADME. In outline: (§1)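 Passive diffusion across 15% soy lecithin in n-dodecane artificial membrane on a filter plate. […] Sandwich incubated 4 h at 37 °C. Acceptor, donor and initial donor solutions quantified by LC-MS/MS; Papp and % membrane retention calculated.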
Background: PAMPA measures passive passage across an artificial lipid membrane.

A short description of data set [4]: Aqueous solubility of the compound at pH 3 after 24 hrs by LC-MS/MS analysis. It is filed as physicochemical. Particulars: buffer, pH 3, 24 h. In outline: (§2)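 DMSO stock diluted to 250 μM in aqueous buffer at pH 3 or pH 7 and held 24 h. Solution filtered through a 0.22 μm membrane; compound in the filtrate quantified by LC-MS/MS.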
Data set [5] is described as follows: Apparent permeability assessed as membrane retention at 10 uM after 4 hrs by PAMPA. It is filed as ADME. In outline:
as §1

Data set [6] is described as follows: Aqueous solubility of the compound at pH 7 after 24 hrs by LC-MS/MS analysis. The format is physicochemical. The conditions noted are these: buffer, pH 7, 24 h. In outline: as §2
For data set [7], the target named is T1, Sterol regulatory element-binding protein 2 (Homo sapiens) (UniProt Q12772).
T1 sequence (whole entry): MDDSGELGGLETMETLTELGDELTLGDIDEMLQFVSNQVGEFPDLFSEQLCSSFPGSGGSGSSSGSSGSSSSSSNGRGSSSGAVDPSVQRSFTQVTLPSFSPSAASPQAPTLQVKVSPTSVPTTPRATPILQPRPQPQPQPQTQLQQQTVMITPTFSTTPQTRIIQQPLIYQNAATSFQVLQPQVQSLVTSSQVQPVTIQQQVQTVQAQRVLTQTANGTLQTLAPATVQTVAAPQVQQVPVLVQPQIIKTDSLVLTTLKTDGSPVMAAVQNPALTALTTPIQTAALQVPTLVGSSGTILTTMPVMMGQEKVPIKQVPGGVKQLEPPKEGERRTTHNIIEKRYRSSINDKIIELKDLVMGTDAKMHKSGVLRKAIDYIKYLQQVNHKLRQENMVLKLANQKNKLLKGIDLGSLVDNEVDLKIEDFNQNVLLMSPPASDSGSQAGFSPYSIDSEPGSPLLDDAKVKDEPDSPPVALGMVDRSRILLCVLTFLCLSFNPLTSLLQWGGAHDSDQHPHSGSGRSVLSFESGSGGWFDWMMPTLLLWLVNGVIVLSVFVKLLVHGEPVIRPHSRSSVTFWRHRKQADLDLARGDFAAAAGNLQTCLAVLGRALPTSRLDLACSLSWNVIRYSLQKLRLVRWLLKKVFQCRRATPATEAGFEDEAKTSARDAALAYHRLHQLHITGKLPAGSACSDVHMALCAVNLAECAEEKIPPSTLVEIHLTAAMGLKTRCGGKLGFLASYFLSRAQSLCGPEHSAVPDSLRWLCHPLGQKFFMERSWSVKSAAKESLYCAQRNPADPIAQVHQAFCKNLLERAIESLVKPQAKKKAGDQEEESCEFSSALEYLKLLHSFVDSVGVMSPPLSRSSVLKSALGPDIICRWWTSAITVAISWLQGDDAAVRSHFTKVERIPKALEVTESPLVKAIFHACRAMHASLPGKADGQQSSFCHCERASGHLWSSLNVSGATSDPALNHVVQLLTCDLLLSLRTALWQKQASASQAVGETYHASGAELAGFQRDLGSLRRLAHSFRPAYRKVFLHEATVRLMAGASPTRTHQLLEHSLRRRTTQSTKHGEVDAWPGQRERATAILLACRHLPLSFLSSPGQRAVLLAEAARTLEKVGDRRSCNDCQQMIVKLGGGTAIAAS
Particulars: CHO-K1; 1 to 20 uM.

SMILES strings stand for the structures. Values after ≈ are worked out from the molar mass of the structure shown. Active and inactive are the calls of the source. The calls are words filed in the database; no cut-off is given here.

`CCCc1cc(-c2nc(-c3ccc(NC(C)C)cc3)cs2)ccn1`: in the data set on Hepatocyte [1], the Stability entry is reported as “Stable”. In the data set with Hepatocyte [2], the t1/2 came out at 22.4 min. The Papp in data set [3] is given as 1.059 ×10⁻⁶ cm/s. Further, the solubility was greater than 225 µM in data set [4] and 3 µM (≈ 1.01 µg/mL) in data set [6]. The Activity in data set [5] was 93.95%.
Regarding `CCCc1cc(-c2nc(-c3ccc(NS(C)(=O)=O)cc3)cs2)ccn1`, the Stability result with Hepatocyte [1] is “Stable”. In the data set with Hepatocyte [2], this compound returned a t1/2 of 44.4 min. Further, the Papp in data set [3] came to 14.98 ×10⁻⁶ cm/s. The solubility in data set [4] was greater than 225 µM; in data set [6] it was 33 µM (≈ 12.3 µg/mL). Also, the Activity in data set [5] worked out at 97.35%. In data set [7], the inhibition result is “inactive”.
Regarding `CCCc1cc(-c2nc(-c3ccc(C)cc3)cs2)ccn1` [FATOSTATIN], the Stability result with Hepatocyte [1] is “Stable”. The same compound had a t1/2 with Hepatocyte [2] of 10.1 min. In data set [3], the apparent permeability coefficient (Papp) came to 0.7555 ×10⁻⁶ cm/s. Moreover, the solubility in data set [4] stood at 80 µM (≈ 23.6 µg/mL); in data set [6], 2 µM (≈ 0.589 µg/mL). Further, the Activity in data set [5] turned out to be 94%.
As for `CC(=O)CC(c1ccccc1)c1c(O)c2ccccc2oc1=O` (stereo not given) [WARFARIN], the Activity in data set [5] worked out at 0%.
